We go through eight compounds from ChEMBL document CHEMBL1158424, “Design, synthesis and biological investigation of certain pyrazole-3-carboxylic acid derivatives as novel carriers for nitric oxide” (Bioorg Med Chem, 2009).

≈ marks a conversion by molar mass, not a printed value. Calls of active or inactive are those of the source. No cut-off for these calls is given here.

One data set relates to Pseudomonas aeruginosa. Kind of data set: Antibacterial activity against Pseudomonas aeruginosa after 24 hrs by agar cup diffusion method. The data set is classed as functional. A digest of the protocol:
(§1)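 Nutrient agar seeded with culture, poured 3–4 mm; six 10 mm cups per plate, one as DMF solvent control. Compounds dissolved in DMF (stock 1 mg/mL), two-fold serial dilutions 32–512 µg/mL, 0.1 mL per cup. Incubation 24 h at 37 °C; inhibition zone diameter read in mm. MIC taken as intercept of log concentration versus zone diameter plot; ciprofloxacin reference.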

Another data set deals with Escherichia coli. Kind of data set: Antibacterial activity against Escherichia coli C-600 after 24 hrs by agar cup diffusion method. The data set is classed as functional. As to conditions: C-600, 24 h. A digest of the protocol: as §1
For another data set, the system named is Bacillus subtilis. As to the kind of experiment: Antibacterial activity against Bacillus subtilis after 24 hrs by agar cup diffusion method. The data set is classed as functional. A digest of the protocol:
as §1

In a further data set the test system is Staphylococcus aureus. Kind of data set: Antibacterial activity against Staphylococcus aureus NCTC 6571 after 24 hrs by agar cup diffusion method. In kind it is functional. In outline:
as §1

In data set [1] the test system is Rattus norvegicus. As to the kind of experiment: Antiinflammatory activity in albino rat assessed as inhibition of carrageenan-induced paw edema at 100 mg/kg, po administered 30 mins prior to carrageenan challenge measured after 1 hr. The data set is classed as functional. In outline: (§2)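 Male albino rats, 140–150 g, groups of 5, acclimatized 3 days, water only on the last day. Oral dosing in carboxymethylcellulose vehicle 30 min before subplantar 1% carrageenan (0.1 mL) into one hind paw; contralateral paw given saline. Paw thickness by digital plethysmometer at 0–5 h. Percent inhibition from difference between paws, treated versus vehicle control; indomethacin reference; mean ± SEM.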
On the technique in general: Carrageenan injected into the paw causes an acute inflammation.

Data set [2] relates to Rattus norvegicus. As to the kind of experiment: Antiinflammatory activity in albino rat assessed as inhibition of carrageenan-induced paw edema at 100 mg/kg, po administered 30 mins prior to carrageenan challenge measured after 2 hrs. The data set is classed as functional. In outline:
as §2

Data set [3] concerns Rattus norvegicus. Kind of data set: Antiinflammatory activity in albino rat assessed as inhibition of carrageenan-induced paw edema at 100 mg/kg, po administered 30 mins prior to carrageenan challenge measured after 3 hrs. The data set is classed as functional. A digest of the protocol:
as §2

Data set [4] relates to Rattus norvegicus. Kind of data set: Antiinflammatory activity in albino rat assessed as inhibition of carrageenan-induced paw edema at 100 mg/kg, po administered 30 mins prior to carrageenan challenge measured after 4 hrs. The data set is classed as functional. A digest of the protocol:
as §2

In data set [5] the test system is Rattus norvegicus. As to the kind of experiment: Antiinflammatory activity in albino rat assessed as inhibition of carrageenan-induced paw edema at 100 mg/kg, po administered 30 mins prior to carrageenan challenge measured after 5 hrs. The data set is classed as functional. A digest of the protocol:
as §2

Data set [6] concerns Rattus norvegicus. As to the kind of experiment: Gastrointestinal toxicity in albino rat assessed as ulcer index at 100 mg/kg, po. In kind it is organism-based. On the set-up: dose 100 mg/kg, route oral. To be noted: in vivo. A digest of the protocol: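 Rats from the paw edema study killed by ether overdose; stomachs removed, opened and examined for visible lesions. Each lesion scored 0–5 by length (0 none, 1 petechiae, 2 <1 mm, 3 1–2 mm, 4 2–4 mm, 5 >4 mm erosions). Scores summed per rat; group ulcer index is the mean lesion score.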

The subject of data set [7] is Rattus norvegicus. Kind of data set: Gastrointestinal toxicity in albino rat assessed as incidence of gastric ulceration at 100 mg/kg, po by histopathological study. In kind it is organism-based, Stomach. On the set-up: dose 100 mg/kg, route oral. As to conditions: in vivo. In outline: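 Gastric sections dewaxed, rehydrated, stained with haematoxylin 5–7 min, differentiated in 1% HCl in 70% alcohol, stained with 1% eosin 10 min, dehydrated, cleared in xylene, mounted and examined by light microscopy.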

A short description of data set [8]: Nitric oxide release in phosphate buffer at pH 7.4 after 1 hr by Griess diazotization reaction method in presence of L-cysteine. On the set-up: concentration or dose not given beside the values. A digest of the protocol:
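Incubation in pH 7.4 phosphate buffer with L-cysteine for 1 h at 37 °C. Then 1 mL of mixture treated with Griess reagent (sulfanilamide, N-naphthylethylenediamine, phosphoric acid); absorbance read at 540 nm after 25 min. Nitrite quantified against sodium nitrite standard curve; % release = found/theoretical NO × 100.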

Usually MIC stands for the lowest concentration found to suppress growth. Usually inhibition in vivo stands for the change of the read-out against control, counted positive when it falls. In the case of `CC(=O)c1ccc(NC(=O)c2nn(-c3ccccc3)c(-c3ccccc3)c2C(=O)c2ccccc2)cc1`, the MIC in the data set with Pseudomonas aeruginosa was 32.4 µg/mL (≈ 66.7 µM); in the data set on Escherichia coli it was 39.9 µg/mL (≈ 82.2 µM); with Bacillus subtilis it was 1.75 µg/mL (≈ 3.6 µM). In the data set on Staphylococcus aureus, the MIC result was “inactive”. The inhibition in vivo at 100 mg/kg was 29.1% with Rattus norvegicus [1]; 45.5% in the data set with Rattus norvegicus [2]; 45% with Rattus norvegicus [3]; 47.6% in the data set on Rattus norvegicus [4]; 61.8% in the data set on Rattus norvegicus [5]. The UI with Rattus norvegicus [6] is on record as 11.

In the case of `O=C(c1ccccc1)c1c(C(=O)N2CCNCC2)nn(-c2ccccc2)c1-c1ccccc1`, the minimal inhibitory concentration (MIC) against Pseudomonas aeruginosa came to 84.5 µg/mL (≈ 194 µM); against Escherichia coli it was 1.92 µg/mL (≈ 4.4 µM); against Bacillus subtilis it was 2.18 µg/mL (≈ 4.99 µM). For the same compound, the MIC entry with Staphylococcus aureus is “inactive”. For the same compound, the inhibition in vivo at 100 mg/kg with Rattus norvegicus [1] is 35%; with Rattus norvegicus [2], 41.7%; with Rattus norvegicus [3], 28.6%; in the data set with Rattus norvegicus [4] it was 51.5%; with Rattus norvegicus [5] it was 66.7%. Further, the UI in the data set with Rattus norvegicus [6] is on record as 23. In addition, the Activity entry in the data set with Rattus norvegicus [7] was “Toxic”.

Consider `O=C(c1ccccc1)c1c(C(=O)N2CCN(C(=O)CCl)CC2)nn(-c2ccccc2)c1-c1ccccc1`, for which the figures for the MIC in the data set on Pseudomonas aeruginosa, in the data set on Escherichia coli and in the data set with Bacillus subtilis were 61.5 µg/mL (≈ 120 µM), 1.37 µg/mL (≈ 2.67 µM) and 11.2 µg/mL (≈ 21.8 µM), respectively. In addition, the MIC result with Staphylococcus aureus is “inactive”.

With `O=C(O)c1cn(C2CC2)c2cc(N3CCNCC3)c(F)cc2c1=O` [CIPROFLOXACIN], the MIC was 30.8 µg/mL (≈ 93 µM) against Pseudomonas aeruginosa; 1.2 µg/mL (≈ 3.62 µM) in the data set with Escherichia coli; 0.61 µg/mL (≈ 1.84 µM) against Bacillus subtilis; 52.4 µg/mL (≈ 158 µM) in the data set with Staphylococcus aureus (NCTC 6571, 24 h).

`O=C(O)c1ccc(NC(=O)c2nn(-c3ccccc3)c(-c3ccccc3)c2C(=O)c2ccccc2)cc1`: the MIC was 25.3 µg/mL (≈ 52 µM) in the data set with Pseudomonas aeruginosa; 30.9 µg/mL (≈ 63.4 µM) in the data set on Escherichia coli; 34.8 µg/mL (≈ 71.4 µM) against Bacillus subtilis; 64 µg/mL (≈ 131 µM) with Staphylococcus aureus (NCTC 6571, 24 h). The inhibition in vivo at 100 mg/kg in the data set on Rattus norvegicus [1] came out at 23.6%; in the data set on Rattus norvegicus [2], 25%; with Rattus norvegicus [3] it was 27%; with Rattus norvegicus [4], 41.2%; in the data set on Rattus norvegicus [5], 46.4%. Besides, the UI in the data set with Rattus norvegicus [6] is 17.

On to `O=C(OCCO[N+](=O)[O-])c1nn(-c2ccccc2)c(-c2ccccc2)c1C(=O)c1ccccc1`, for which the MIC against Pseudomonas aeruginosa turned out to be 11.3 µg/mL (≈ 24.7 µM); against Escherichia coli it was 15.3 µg/mL (≈ 33.4 µM); against Bacillus subtilis, 21.7 µg/mL (≈ 47.4 µM). In addition, the Activity in data set [8] amounted to 7.1%. For the same compound, the MIC result with Staphylococcus aureus is “inactive”. Further, the inhibition in vivo at 100 mg/kg was 29.1% with Rattus norvegicus [1]; 35% in the data set on Rattus norvegicus [2]; 47.6% with Rattus norvegicus [3]; 58.8% in the data set with Rattus norvegicus [4]; 71% with Rattus norvegicus [5]. Also, the UI in the data set with Rattus norvegicus [6] was determined as 7.5.

On to `O=C(Nc1ccc(S(=O)(=O)Nc2ncccn2)cc1)c1nn(-c2ccccc2)c(-c2ccccc2)c1/C(=N/O)c1ccccc1`, for which the minimal inhibitory concentration (MIC) is 23.3 µg/mL (≈ 37.9 µM) in the data set with Pseudomonas aeruginosa, 30.9 µg/mL (≈ 50.1 µM) with Escherichia coli and 54.7 µg/mL (≈ 88.8 µM) with Bacillus subtilis. Besides, the Activity in [8] turned out to be 7.4%. For the same compound, the MIC result in the data set on Staphylococcus aureus was “inactive”. Further, the inhibition in vivo at 100 mg/kg in the data set on Rattus norvegicus [1] turned out to be 16.4%; in the data set with Rattus norvegicus [2], 26.7%; in the data set with Rattus norvegicus [3], 31.7%; in the data set with Rattus norvegicus [4], 51.5%; in the data set on Rattus norvegicus [5], 56.5%. Further, the UI with Rattus norvegicus [6] is listed as 7.6.

On to `O=C(OCCBr)c1nn(-c2ccccc2)c(-c2ccccc2)c1C(=O)c1ccccc1`, for which the values for the MIC against Pseudomonas aeruginosa, in the data set on Escherichia coli and in the data set with Bacillus subtilis were 6.04 µg/mL (≈ 12.7 µM), 24 µg/mL (≈ 50.6 µM) and 47.5 µg/mL (≈ 99.9 µM), respectively. Also, the MIC result with Staphylococcus aureus is “inactive”. Besides, the inhibition in vivo at 100 mg/kg turned out to be 25.4% in the data set with Rattus norvegicus [1]; 28.4% in the data set with Rattus norvegicus [2]; 30.2% in the data set on Rattus norvegicus [3]; 41.2% with Rattus norvegicus [4]; 52.2% with Rattus norvegicus [5]. Moreover, the UI with Rattus norvegicus [6] is given as 11.
